The species named for assay [1] is Rattus norvegicus. Description: Cardioprotective activity against hypoxia-induced Sprague-Dawley NRVM damage assessed as increased cell viability at 0.1 umol/L treated 12 hrs before hypoxia challenge measured after 5 hrs by MTT assay. The class given is functional. The gist of the method: (§1)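 Myocytes seeded at 1×10^5 cells/mL and cultured 72 h at 37 °C in 5% CO2, pretreated 12 h, then exposed to hypoxic solution. MTT added for 4 h, formazan dissolved in DMSO, absorbance read at 570 nm. Viability given as percent of normoxic control, taken as 100%.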

The nature of assay [2]: Cardioprotective activity against hypoxia-induced Sprague-Dawley NRVM damage assessed as inhibition of LDH release treated 12 hrs before hypoxia challenge measured after 5 hrs. It counts as functional. As to conditions: Rattus norvegicus. (Release of lactate dehydrogenase indicates damage to the cell membrane.)
The nature of assay [3]: Cardioprotective activity against hypoxia-induced Sprague-Dawley NRVM damage assessed as increase in hydrogen sulfide level treated 12 hrs before hypoxia challenge measured after 5 hrs. It counts as functional. The following applies: Rattus norvegicus. In a few lines: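 H2S in culture medium: 0.5 mL supernatant mixed with 0.25 mL 1% zinc acetate, then 0.25 mL 10% TCA to remove protein, centrifuged 12,000 g for 10 min at 4 °C. Absorbance read at 670 nm in duplicate against a same-day NaHS calibration curve. Cells pretreated 12 h before hypoxia; three or six samples.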

Assay [4] is filed under the species Rattus norvegicus. The assay is described as follows: Cardioprotective activity against hypoxia-induced Sprague-Dawley NRVM damage assessed as increased cell viability at 0.1 uM treated 12 hrs before hypoxia challenge measured after 5 hrs by MTT assay. The class given is functional. The gist of the method:
as §1

The nature of assay [5]: Cardioprotective activity against hypoxia-induced Sprague-Dawley NRVM damage assessed as inhibition of LDH release at 0.1 uM treated 12 hrs before hypoxia challenge measured after 5 hrs. It counts as functional. The following applies: Rattus norvegicus.
Assay [6] is described as follows: Cardioprotective activity against hypoxia-induced Sprague-Dawley NRVM damage assessed as increase in hydrogen sulfide level at 0.1 uM treated 12 hrs before hypoxia challenge measured after 5 hrs. It counts as functional. The following applies: Rattus norvegicus.
Assay [7] is described as follows: Cardioprotective activity against hypoxia-induced Sprague-Dawley NRVM damage assessed as decrease in ROS level treated 12 hrs before hypoxia challenge measured after 5 hrs […]. It counts as functional. As to conditions: Rattus norvegicus. In a few lines:
(§2)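 Kit assays per the manufacturer for ROS level and catalase activity in hypoxic myocytes pretreated 12 h. Means ± S.E.M. from three samples; t-test versus the model group.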

The species entered for assay [8] is Rattus norvegicus. The assay is described as follows: Cardioprotective activity against hypoxia-induced Sprague-Dawley NRVM damage assessed as decrease in MDA level treated 12 hrs before hypoxia challenge measured after 5 hrs […]. The class given is functional.
The nature of assay [9]: Cardioprotective activity against hypoxia-induced Sprague-Dawley NRVM damage assessed as increase in SOD activity treated 12 hrs before hypoxia challenge measured after 5 hrs […]. It counts as functional. As to conditions: Rattus norvegicus.
Assay [10] in a line: Cardioprotective activity against hypoxia-induced Sprague-Dawley NRVM damage assessed as increase in CAT activity treated 12 hrs before hypoxia challenge measured after 5 hrs […]. As to conditions: Rattus norvegicus. It counts as functional. In a few lines: as §2
Assay [11] in a line: Antiapoptotic activity against hypoxia-induced Sprague-Dawley NRVM assessed as decrease in nuclei-shrunk treated 12 hrs before hypoxia challenge measured after 5 hrs using Hoechst 33258 staining-based by fluorescence microscopy. The class given is functional. The following applies: Rattus norvegicus. In a few lines: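 After 12 h pretreatment and hypoxia, myocytes were stained with Hoechst 33258 and photographed under fluorescence (×400). Each image is representative of three independent observations.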

Assay [12] can be described thus: Antiapoptotic activity against hypoxia-induced Sprague-Dawley NRVM assessed as decrease in nuclear condensation treated 12 hrs before hypoxia challenge measured after 5 hrs by transmission electron microscopy. It counts as functional. As to conditions: Rattus norvegicus. The gist of the method: (§3)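 Neonatal rat ventricular myocytes cultured 72 h (DMEM, 10% FBS, 5-bromodeoxyuridine), pretreated 12 h, then put in hypoxic solution. Cells fixed 2 h in 2.5% glutaraldehyde in PBS, post-fixed 1 h in 1% osmium tetroxide, dehydrated through graded ethanol, embedded in Epon 812, and examined by transmission electron microscopy (×11000). Compared with normoxic and hypoxic untreated groups.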

A short description of assay [13]: Antiapoptotic activity against hypoxia-induced Sprague-Dawley NRVM assessed as decrease in nucleus aggregation treated 12 hrs before hypoxia challenge measured after 5 hrs by transmission electron microscopy. The class given is functional. As to conditions: Rattus norvegicus. The gist of the method: as §3
A short description of assay [14]: Antiapoptotic activity against hypoxia-induced Sprague-Dawley NRVM assessed as increase in myofilaments integrity preservation treated 12 hrs before hypoxia challenge measured after 5 hrs by transmission electron microscopy. The following applies: Rattus norvegicus. It counts as functional. The gist of the method:
as §3

A short description of assay [15]: Antiapoptotic activity against hypoxia-induced Sprague-Dawley NRVM assessed as appearance of distinct sarcomeres treated 12 hrs before hypoxia challenge measured after 5 hrs by transmission electron microscopy. It counts as functional. The following applies: Rattus norvegicus. The gist of the method: as §3
Assay [16] in a line: Antiapoptotic activity against hypoxia-induced Sprague-Dawley NRVM assessed as decrease in apoptotic cells treated 12 hrs before hypoxia challenge measured after 5 hrs by AnnexinV-FITC/PI staining-based flow cytometric analysis. The class given is functional, cell-based. The following applies: Rattus norvegicus. In a few lines:
(§4)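 Cardiomyocytes pretreated 12 h before hypoxia. Annexin V-FITC/PI staining done with a kit per the manufacturer, then read by flow cytometry to separate apoptotic from necrotic cells. Means ± S.E.M. from three samples; two-tailed Student's t-test versus the model group.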
In general terms: Flow cytometry measures light scatter and fluorescence of single cells or particles in a stream.

The nature of assay [17]: Antiapoptotic activity against hypoxia-induced Sprague-Dawley NRVM assessed as inhibition of cell necrosis treated 12 hrs before hypoxia challenge measured after 5 hrs by AnnexinV-FITC/PI staining-based flow cytometric analysis. It counts as functional. As to conditions: Rattus norvegicus. The gist of the method:
as §4

A short description of assay [18]: Antiapoptotic activity against hypoxia-induced Sprague-Dawley NRVM assessed as increase in bcl-2 expression treated 12 hrs before hypoxia challenge measured after 5 hrs by RT-PCR analysis relative to control. It counts as functional. The following applies: Rattus norvegicus.
The nature of assay [19]: Antiapoptotic activity against hypoxia-induced Sprague-Dawley NRVM assessed as decrease in bax expression treated 12 hrs before hypoxia challenge measured after 5 hrs by RT-PCR analysis relative to control. The following applies: Rattus norvegicus. It counts as functional.
The nature of assay [20]: Antiapoptotic activity against hypoxia-induced Sprague-Dawley NRVM assessed as increase in Bcl2 to Bax mRNA expression ratio treated 12 hrs before hypoxia challenge measured after 5 hrs by RT-PCR analysis relative to control. It counts as functional. The following applies: Rattus norvegicus.
Assay [21] in a line: Down regulation of caspase-3 expression in hypoxia-induced Sprague-Dawley NRVM treated 12 hrs before hypoxia challenge measured after 5 hrs by RT-PCR down analysis relative to control. The following applies: Rattus norvegicus. The class given is functional.
A short description of assay [22]: Antiapoptotic activity against hypoxia-induced Sprague-Dawley NRVM assessed as decrease in cleaved-caspase-3 to procaspase-3 ratio treated 12 hrs before hypoxia challenge measured after 5 hrs by Western blot analysis relative to control. The following applies: Rattus norvegicus. Background: In western blotting, separated proteins are transferred to a membrane and probed.

The structures appear in SMILES notation. Activity calls are given as the source filed them. The calls are words filed in the database; no cut-off is given here.

For the compound `C=CCSC[C@H](N)C(=O)Oc1c(OC)cc(C(=O)OCCCCNC(=N)N)cc1OC`, the result (in the assay listed under Rattus norvegicus [1]; in assay [3]) was Active. Besides, the inhibition entry in [2] was “Active”.

Take `COc1cc(C(=O)OCCCCNC(=N)N)cc(OC)c1OC(=O)CCSSCCC(=O)Oc1c(OC)cc(C(=O)OCCCCNC(=N)N)cc1OC`: the result in the assay listed under Rattus norvegicus [1] was Active. The inhibition result in [2] was “Active”. The outcome in assay [3] was inactive.

Regarding `COc1cc(C(=O)OCCCCNC(=N)N)cc(OC)c1O`, the result (in the assay listed under Rattus norvegicus [4]; in assay [6]) was Active. In addition, the inhibition entry in assay [5] was “Active”.

With `C#CCSC[C@H](N)C(=O)Oc1c(OC)cc(C(=O)OCCCCNC(=N)N)cc1OC`, the outcome (in the assay filed under Rattus norvegicus [1]; in assay [3]; in the assay filed under Rattus norvegicus [4]; in assay [6]; in [7]; in the assay filed under Rattus norvegicus [8]) was Active. Besides, the outcome in [9], in assay [10], in [11], in assay [12], in [13] and in [14] was Active. In addition, the outcome in [15], in assay [16], in assay [21] and in assay [22] was Active. The inhibition entry in [2] and in [5] was “Active” in each case. Besides, the inhibition entry in assay [17] is “inactive”. Also, the fold change (FC) in [18] is 0.98; in [19], 0.89; in assay [20], 1.22.

With `C#CCSC[C@H](N)C(=O)O`, the result (in the assay listed under Rattus norvegicus [4]; in assay [6]) was Active. In [5], the inhibition entry was “Active”.

Source of the values: ChEMBL document CHEMBL1909505, “Leonurine-cysteine analog conjugates as a new class of multifunctional anti-myocardial ischemia agent” (Eur J Med Chem, 2011).
